In the M2OR odorant receptor database:

target: T1, OR2A1 (Homo sapiens) (UniProt Q8NGT9); conditions: stereoisomer not certain
T1 sequence (whole entry): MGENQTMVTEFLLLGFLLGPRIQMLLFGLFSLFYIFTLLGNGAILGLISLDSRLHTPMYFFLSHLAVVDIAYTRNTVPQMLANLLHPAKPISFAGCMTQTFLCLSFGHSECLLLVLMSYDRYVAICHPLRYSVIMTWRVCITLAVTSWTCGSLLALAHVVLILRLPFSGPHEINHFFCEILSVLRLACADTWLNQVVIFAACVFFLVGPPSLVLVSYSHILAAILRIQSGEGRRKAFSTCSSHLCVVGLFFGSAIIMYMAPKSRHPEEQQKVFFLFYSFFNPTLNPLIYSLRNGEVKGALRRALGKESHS
Method in brief: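 Assay methods differ from source to source, frequently being transient luciferase assays in mammalian cell lines. For each receptor–molecule pair, the label responsive (active) applies when the original authors judged the measured signal statistically different from baseline, and non-responsive (inactive) applies otherwise.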

Odorant receptor agonist call, inactive:
CCCC(=O)CC, CCCCCCCCCC(=O)OC, CC(=O)O, CCCCCCCCCCCCCCCCCC(=O)[O-].[H+], CCCCCCCCCC(=O)OCC, CC(C)=CCCC(C)=CCCC(C)=CCO, CCCCCCCCCCCC(=O)OC, CCCCCCCC(=O)OCC, Cc1cnc(C)cn1, CCC(C)CO (stereo not drawn), CCCCCCCCCCCCCC(=O)OCC, CCCCCCCCCCCCO, CCCCCCCCCCCCCCCCCC(=O)OC, CCCCCCCCCCCCCC(=O)O, CCCCOCC(C)O (stereo not drawn), CCCCCCCCCCCCCC(=O)OC, CC(O)C(=O)[O-].[H+] (stereo not drawn), O=c1ccc2ccccc2o1, CCCCCCCCCCCC(=O)O, C=C1CCC2CC1C2(C)C (stereo not drawn), CCCCCCCCCCCC(=O)OCC, CCCCC(=O)C(C)=O, CCCCCCCCO, CC(C=O)Cc1ccc(C(C)(C)C)cc1 (stereo not drawn), CCCCCCCCCCCCCCCC(=O)OCC, CC(C)=CCCC(C)=CCO, CCCO, CCCCCCCCCCCCCCC(=O)O
